Laboratory results from ChEMBL document CHEMBL1156310, “Stepwise synthesis of oligonucleotide-peptide conjugates containing guanidinium and lipophilic groups in their 3'-termini” (Bioorg Med Chem Lett, 2010).

Tests used:
[1] = test system: SH-SY5Y; test: Antisense activity in human SH-SY5Y cells assessed as inhibition of luciferase gene expression at 60 nM after 22 hrs by luminometry in the presence of lipofectamine 2000; type: functional
Method in brief: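 SH-SY5Y cells cotransfected via Lipofectamine 2000 with Renilla (target) and firefly (internal control) luciferase plasmids plus phosphorothioate ASO derivatives at 60 nM, targeting Renilla mRNA site 21-38; scrambled sequences as controls. Read-out: Renilla luciferase inhibition normalized to firefly.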

[2] = test system: SH-SY5Y; test: Cellular uptake in human SH-SY5Y cells at 300 nM after 22 hrs by dual leucifearse reporter assay; type: ADME, cell-based; conditions: 0.3 µM
Method in brief: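 Dual-luciferase plasmids (Renilla target, firefly internal control) transfected into SH-SY5Y; after 3 h, medium replaced with fresh medium containing ASO-peptide conjugates (150, 200, 300 nM) without Lipofectamine 2000. Luciferase activities measured 22 h after transfection; knockdown expressed as inhibition of Renilla expression. Phosphorothioate ASO targets Renilla mRNA 21-38 site.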

Drug uptake [2]	Structure (SMILES)	inhibition at 0.06 µM [1]
–	Cc1cn([C@H]2C[C@H](OP(O)(=S)OC[C@H]3O[C@@H](n4cc(C)c(=O)[nH]c4=O)C[C@@H]3OP(O)(=S)OC[C@H]3O[C@@H](n4cnc5c(=O)[nH]c(N)nc54)[C@H](O)[C@@H]3OP(O)(=S)OC[C@H]3O[C@@H](n4cc(C)c(=O)[nH]c4=O)C[C@@H]3OP(O)(=S)OC[C@H]3O[C@@H](n4cc(C)c(=O)[nH]c4=O)C[C@@H]3OP(O)(=S)OC[C@H]3O[C@@H](n4cc(C)c(=O)[nH]c4=O)C[C@@H]3OP(O)(=S)OC[C@H]3O[C@@H](n4ccc(N)nc4=O)[C@H](O)[C@@H]3OP(O)(=S)OC[C@H]3O[C@@H](n4ccc(N)nc4=O)[C@H](O)[C@@H]3OP(O)(=S)OC[C@H]3O[C@@H](n4cc(C)c(=O)[nH]c4=O)C[C@@H]3OP(O)(=S)OC[C@H]3O[C@@H](n4cc(C)c(=O)[nH]c4=O)C[C@@H]3OP(O)(=S)OC[C@H]3O[C@@H](n4cc(C)c(=O)[nH]c4=O)C[C@@H]3OP(O)(=S)OC[C@H]3O[C@@H](n4cnc5c(=O)[nH]c(N)nc54)[C@H](O)[C@@H]3OP(O)(=S)OC[C@H]3O[C@@H](n4ccc(N)nc4=O)[C@H](O)[C@@H]3O)[C@@H](COP(O)(=S)O[C@H]3[C@@H](O)[C@H](n4ccc(N)nc4=O)O[C@@H]3COP(O)(=S)O[C@H]3C[C@H](n4cc(C)c(=O)[nH]c4=O)O[C@@H]3COP(O)(=S)O[C@H]3[C@@H](O)[C@H](n4cnc5c(=O)[nH]c(N)nc54)O[C@@H]3COP(O)(=S)O[C@H]3[C@@H](O)[C@H](n4cnc5c(=O)[nH]c(N)nc54)O[C@@H]3COP(O)(=S)O[C@H]3[C@@H](O)[C@H](n4cnc5c(N)ncnc54)O[C@@H]3COP(O)(=S)OCCCC(=O)NCCCCCCO)O2)c(=O)[nH]c1=O (some centres not stated)	69%
–	CCCCCCCCNC(=O)NCCCC[C@@H](NC(=O)CCCOP(O)(=S)OC[C@H]1O[C@@H](n2cnc3c(N)ncnc32)[C@H](O)[C@@H]1OP(O)(=S)OC[C@H]1O[C@@H](n2cnc3c(=O)[nH]c(N)nc32)[C@H](O)[C@@H]1OP(O)(=S)OC[C@H]1O[C@@H](n2cnc3c(=O)[nH]c(N)nc32)[C@H](O)[C@@H]1OP(O)(=S)OC[C@H]1O[C@@H](n2cc(C)c(=O)[nH]c2=O)C[C@@H]1OP(O)(=S)OC[C@H]1O[C@@H](n2ccc(N)nc2=O)[C@H](O)[C@@H]1OP(O)(=S)OC[C@H]1O[C@@H](n2cc(C)c(=O)[nH]c2=O)C[C@@H]1OP(O)(=S)OC[C@H]1O[C@@H](n2cc(C)c(=O)[nH]c2=O)C[C@@H]1OP(O)(=S)OC[C@H]1O[C@@H](n2cnc3c(=O)[nH]c(N)nc32)[C@H](O)[C@@H]1OP(O)(=S)OC[C@H]1O[C@@H](n2cc(C)c(=O)[nH]c2=O)C[C@@H]1OP(O)(=S)OC[C@H]1O[C@@H](n2cc(C)c(=O)[nH]c2=O)C[C@@H]1OP(O)(=S)OC[C@H]1O[C@@H](n2cc(C)c(=O)[nH]c2=O)C[C@@H]1OP(O)(=S)OC[C@H]1O[C@@H](n2ccc(N)nc2=O)[C@H](O)[C@@H]1OP(O)(=S)OC[C@H]1O[C@@H](n2ccc(N)nc2=O)[C@H](O)[C@@H]1OP(O)(=S)OC[C@H]1O[C@@H](n2cc(C)c(=O)[nH]c2=O)C[C@@H]1OP(O)(=S)OC[C@H]1O[C@@H](n2cc(C)c(=O)[nH]c2=O)C[C@@H]1OP(O)(=S)OC[C@H]1O[C@@H](n2cc(C)c(=O)[nH]c2=O)C[C@@H]1OP(O)(=S)OC[C@H]1O[C@@H](n2cnc3c(=O)[nH]c(N)nc32)[C@H](O)[C@@H]1OP(O)(=S)OC[C@H]1O[C@@H](n2ccc(N)nc2=O)[C@H](O)[C@@H]1O)C(=O)NCCCCCCO (some centres not stated)	55%
–	CCCCCCCCc1ccc(NC(=O)NCCCC[C@@H](NC(=O)CCCOP(O)(=S)OC[C@H]2O[C@@H](n3cnc4c(N)ncnc43)[C@H](O)[C@@H]2OP(O)(=S)OC[C@H]2O[C@@H](n3cnc4c(=O)[nH]c(N)nc43)[C@H](O)[C@@H]2OP(O)(=S)OC[C@H]2O[C@@H](n3cnc4c(=O)[nH]c(N)nc43)[C@H](O)[C@@H]2OP(O)(=S)OC[C@H]2O[C@@H](n3cc(C)c(=O)[nH]c3=O)C[C@@H]2OP(O)(=S)OC[C@H]2O[C@@H](n3ccc(N)nc3=O)[C@H](O)[C@@H]2OP(O)(=S)OC[C@H]2O[C@@H](n3cc(C)c(=O)[nH]c3=O)C[C@@H]2OP(O)(=S)OC[C@H]2O[C@@H](n3cc(C)c(=O)[nH]c3=O)C[C@@H]2OP(O)(=S)OC[C@H]2O[C@@H](n3cnc4c(=O)[nH]c(N)nc43)[C@H](O)[C@@H]2OP(O)(=S)OC[C@H]2O[C@@H](n3cc(C)c(=O)[nH]c3=O)C[C@@H]2OP(O)(=S)OC[C@H]2O[C@@H](n3cc(C)c(=O)[nH]c3=O)C[C@@H]2OP(O)(=S)OC[C@H]2O[C@@H](n3cc(C)c(=O)[nH]c3=O)C[C@@H]2OP(O)(=S)OC[C@H]2O[C@@H](n3ccc(N)nc3=O)[C@H](O)[C@@H]2OP(O)(=S)OC[C@H]2O[C@@H](n3ccc(N)nc3=O)[C@H](O)[C@@H]2OP(O)(=S)OC[C@H]2O[C@@H](n3cc(C)c(=O)[nH]c3=O)C[C@@H]2OP(O)(=S)OC[C@H]2O[C@@H](n3cc(C)c(=O)[nH]c3=O)C[C@@H]2OP(O)(=S)OC[C@H]2O[C@@H](n3cc(C)c(=O)[nH]c3=O)C[C@@H]2OP(O)(=S)OC[C@H]2O[C@@H](n3cnc4c(=O)[nH]c(N)nc43)[C@H](O)[C@@H]2OP(O)(=S)OC[C@H]2O[C@@H](n3ccc(N)nc3=O)[C@H](O)[C@@H]2O)C(=O)NCCCCCCO)cc1 (some centres not stated)	8%
15%	Cc1cn([C@H]2C[C@H](OP(O)(=S)OC[C@H]3O[C@@H](n4cc(C)c(=O)[nH]c4=O)C[C@@H]3OP(O)(=S)OC[C@H]3O[C@@H](n4cnc5c(=O)[nH]c(N)nc54)[C@H](O)[C@@H]3OP(O)(=S)OC[C@H]3O[C@@H](n4cc(C)c(=O)[nH]c4=O)C[C@@H]3OP(O)(=S)OC[C@H]3O[C@@H](n4cc(C)c(=O)[nH]c4=O)C[C@@H]3OP(O)(=S)OC[C@H]3O[C@@H](n4cc(C)c(=O)[nH]c4=O)C[C@@H]3OP(O)(=S)OC[C@H]3O[C@@H](n4ccc(N)nc4=O)[C@H](O)[C@@H]3OP(O)(=S)OC[C@H]3O[C@@H](n4ccc(N)nc4=O)[C@H](O)[C@@H]3OP(O)(=S)OC[C@H]3O[C@@H](n4cc(C)c(=O)[nH]c4=O)C[C@@H]3OP(O)(=S)OC[C@H]3O[C@@H](n4cc(C)c(=O)[nH]c4=O)C[C@@H]3OP(O)(=S)OC[C@H]3O[C@@H](n4cc(C)c(=O)[nH]c4=O)C[C@@H]3OP(O)(=S)OC[C@H]3O[C@@H](n4cnc5c(=O)[nH]c(N)nc54)[C@H](O)[C@@H]3OP(O)(=S)OC[C@H]3O[C@@H](n4ccc(N)nc4=O)[C@H](O)[C@@H]3O)[C@@H](COP(O)(=S)O[C@H]3[C@@H](O)[C@H](n4ccc(N)nc4=O)O[C@@H]3COP(O)(=S)O[C@H]3C[C@H](n4cc(C)c(=O)[nH]c4=O)O[C@@H]3COP(O)(=S)O[C@H]3[C@@H](O)[C@H](n4cnc5c(=O)[nH]c(N)nc54)O[C@@H]3COP(O)(=S)O[C@H]3[C@@H](O)[C@H](n4cnc5c(=O)[nH]c(N)nc54)O[C@@H]3COP(O)(=S)O[C@H]3[C@@H](O)[C@H](n4cnc5c(N)ncnc54)O[C@@H]3COP(O)(=S)OCCCC(=O)N[C@H](CCCCN)C(=O)N[C@@H](CCCCN)C(=O)N[C@H](CCCCN)C(=O)N[C@@H](CCCCN)C(=O)NCCCCCCO)O2)c(=O)[nH]c1=O (some centres not stated)	57%
11%	Cc1cn([C@H]2C[C@H](OP(O)(=S)OC[C@H]3O[C@@H](n4cc(C)c(=O)[nH]c4=O)C[C@@H]3OP(O)(=S)OC[C@H]3O[C@@H](n4cnc5c(=O)[nH]c(N)nc54)[C@H](O)[C@@H]3OP(O)(=S)OC[C@H]3O[C@@H](n4cc(C)c(=O)[nH]c4=O)C[C@@H]3OP(O)(=S)OC[C@H]3O[C@@H](n4cc(C)c(=O)[nH]c4=O)C[C@@H]3OP(O)(=S)OC[C@H]3O[C@@H](n4cc(C)c(=O)[nH]c4=O)C[C@@H]3OP(O)(=S)OC[C@H]3O[C@@H](n4ccc(N)nc4=O)[C@H](O)[C@@H]3OP(O)(=S)OC[C@H]3O[C@@H](n4ccc(N)nc4=O)[C@H](O)[C@@H]3OP(O)(=S)OC[C@H]3O[C@@H](n4cc(C)c(=O)[nH]c4=O)C[C@@H]3OP(O)(=S)OC[C@H]3O[C@@H](n4cc(C)c(=O)[nH]c4=O)C[C@@H]3OP(O)(=S)OC[C@H]3O[C@@H](n4cc(C)c(=O)[nH]c4=O)C[C@@H]3OP(O)(=S)OC[C@H]3O[C@@H](n4cnc5c(=O)[nH]c(N)nc54)[C@H](O)[C@@H]3OP(O)(=S)OC[C@H]3O[C@@H](n4ccc(N)nc4=O)[C@H](O)[C@@H]3O)[C@@H](COP(O)(=S)O[C@H]3[C@@H](O)[C@H](n4ccc(N)nc4=O)O[C@@H]3COP(O)(=S)O[C@H]3C[C@H](n4cc(C)c(=O)[nH]c4=O)O[C@@H]3COP(O)(=S)O[C@H]3[C@@H](O)[C@H](n4cnc5c(=O)[nH]c(N)nc54)O[C@@H]3COP(O)(=S)O[C@H]3[C@@H](O)[C@H](n4cnc5c(=O)[nH]c(N)nc54)O[C@@H]3COP(O)(=S)O[C@H]3[C@@H](O)[C@H](n4cnc5c(N)ncnc54)O[C@@H]3COP(O)(=S)OCCCC(=O)N[C@H](CCCCN)C(=O)N[C@@H](CCCCN)C(=O)NCCCCCCO)O2)c(=O)[nH]c1=O (some centres not stated)	61%
